How the values were obtained:
Assay type in all cases: ADME, organism-based
Design in all cases: dosed compound name [14C]Mirabegron
Settings in all cases: in vivo
[1] = Drug recovery in healthy human urine treated with [14C]mirabegron at 160 mg, po as single dose measured up to 48 hrs
How it was run: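 Urine was collected at 0–6, 6–12, 12–24 and 24–48 h after a single oral 160 mg [14C]mirabegron dose in four men, with dichlorvos added. Samples underwent solid-phase extraction and radio-HPLC (C18, 40°C), with eluate fractions counted by scintillation. Each peak, as a percentage of eluted radioactivity, was converted to % of dose without recovery correction; mean ± S.D.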

[2] = tested on: Plasma; assay: Drug recovery in healthy human plasma treated with [14C]mirabegron at 160 mg, po as single dose measured at 2 hrs
How it was run: (§1)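 Plasma taken at 2, 4, 8 and 12 h from the four subjects was pooled at each time point, with dichlorvos added. Pools underwent solid-phase extraction, then HPLC with fractions counted by low-level liquid scintillation. Each peak is expressed as % of the radioactivity injected onto HPLC.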

[3] = tested on: Plasma; assay: Drug recovery in healthy human plasma treated with [14C]mirabegron at 160 mg, po as single dose measured at 4 hrs; how it was run: as §1
[4] = tested on: Plasma; assay: Drug recovery in healthy human plasma treated with [14C]mirabegron at 160 mg, po as single dose measured at 8 hrs; how it was run: as §1
[5] = tested on: Plasma; assay: Drug recovery in healthy human plasma treated with [14C]mirabegron at 160 mg, po as single dose measured at 12 hrs; how it was run: as §1

Row | Compound | Compound recovery [1] | Compound recovery [2] | Compound recovery [3] | Compound recovery [4] | Compound recovery [5]
1 | CC(=O)Nc1ccc(CCNC[C@H](O)c2ccccc2)cc1.Cl | 2.9% | 3.7% | 4.9% | 9.4% | 13%
2 | Nc1nc(CC(=O)Nc2ccc(CCN(C[C@H](O)c3ccccc3)O[C@@H]3O[C@H](C(=O)O)[C@@H](O)[C@H](O)[C@H]3O)cc2)cs1 | 0.6% | 6.9% | 5.9% | 3.5% | Below limit of detection
3 | Cl.Nc1ccc(CCNC[C@H](O)c2ccccc2)cc1 | 1.7% | 3.3% | 4.3% | 6.2% | 7.6%
4 | Nc1ccc(CCNCC(O)c2ccccc2)cc1O[C@@H]1O[C@H](C(=O)O)[C@@H](O)[C@H](O)[C@H]1O (stereo not given in full) | 2% | Below limit of detection | Below limit of detection | Below limit of detection | Below limit of detection

From ChEMBL document CHEMBL3526041, “Absorption, metabolism and excretion of [(14)C]mirabegron (YM178), a potent and selective β(3)-adrenoceptor agonist, after oral administration to healthy male volunteers” (Drug Metab Dispos, 2012)
